According to paper PMC4545378 (Cancer chemotherapy and pharmacology, 2015):
“And” between values parts separate entries of the source, which are not always exact repeats. Identical values can stand only once. “Also recorded” adds a separate entry of the source. Like-named read-outs stand apart in the source and are kept apart here.

What was measured:
BEN blood partitioning = assay type: in vitro ADME, human; details: 50% RBCs in plasma, on ice
How it was run: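 Blood (50% RBCs in plasma) held on ice with 1 mM disulfiram for 10 min, then dosed with test compound at 1000 ng/mL final. Blood sampled at 5–30 min and spun at 12,000 × g for 2 min; plasma acidified with H2SO4 and analysed by LC-MS/MS. Run in parallel in 100% plasma, in triplicate. Ratio taken as plasma-only concentration divided by plasma concentration from the 50%-RBC incubation.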

[1] = humans, after 9 mg/m^2; cited from earlier work
[2] = preliminary experiments; cited from earlier work
ALDH3A1 = target: T1, ALDH3A1 (Homo sapiens, UniProt P30838); assay: Metabolism using purified ALDH isoforms: ALDH3A1; assay type: biochemical; details: purified ALDH3A1, BEN 1000 ng/mL
T1 sequence (P30838 1-453): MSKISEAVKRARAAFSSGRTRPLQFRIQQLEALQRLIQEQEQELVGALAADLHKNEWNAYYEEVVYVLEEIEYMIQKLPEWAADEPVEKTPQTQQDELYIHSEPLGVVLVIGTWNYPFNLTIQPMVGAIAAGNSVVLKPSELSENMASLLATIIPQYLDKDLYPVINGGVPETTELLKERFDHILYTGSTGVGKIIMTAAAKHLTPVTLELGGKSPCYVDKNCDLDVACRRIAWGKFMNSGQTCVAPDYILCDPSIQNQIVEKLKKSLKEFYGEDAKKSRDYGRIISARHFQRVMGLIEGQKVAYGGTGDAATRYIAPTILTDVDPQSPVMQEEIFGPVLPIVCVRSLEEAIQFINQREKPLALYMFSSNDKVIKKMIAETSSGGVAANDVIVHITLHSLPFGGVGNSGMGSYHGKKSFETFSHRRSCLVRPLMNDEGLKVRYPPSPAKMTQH

[3] = but not plasma; cited from earlier work
ALDH5A1 = target: T2, ALDH5A1 (Homo sapiens, UniProt P51649); assay: Metabolism using purified ALDH isoforms: ALDH5A1; assay type: biochemical; details: purified ALDH5A1, BEN 1000 ng/mL
T2 sequence (P51649 48-535): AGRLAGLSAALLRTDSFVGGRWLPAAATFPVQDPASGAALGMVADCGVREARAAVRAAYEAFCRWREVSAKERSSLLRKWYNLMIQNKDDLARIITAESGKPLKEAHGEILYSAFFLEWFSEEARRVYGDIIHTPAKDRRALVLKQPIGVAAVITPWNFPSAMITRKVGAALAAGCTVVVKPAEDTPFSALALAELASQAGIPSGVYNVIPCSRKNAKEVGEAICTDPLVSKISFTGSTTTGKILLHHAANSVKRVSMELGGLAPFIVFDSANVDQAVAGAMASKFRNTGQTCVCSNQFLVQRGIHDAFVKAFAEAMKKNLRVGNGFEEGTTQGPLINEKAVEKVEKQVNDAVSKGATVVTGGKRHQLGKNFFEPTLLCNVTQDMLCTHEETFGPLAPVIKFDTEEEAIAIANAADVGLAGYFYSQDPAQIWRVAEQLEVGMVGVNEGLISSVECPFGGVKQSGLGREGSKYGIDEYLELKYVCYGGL

CYP3A = details: preliminary experiments; cited from earlier work
[4] = test system: renal carcinoma cells (RCC); details: cited from earlier work
RBCs [5] = assay: Apparent Vmax and Km determination in 10% RBCs in plasma; assay type: in vitro ADME, human
purified human ALDH1A1 = target: T3, purified human ALDH1A1 (Homo sapiens, UniProt P00352); assay: Metabolism using purified ALDH isoforms: ALDH1A1; assay type: biochemical
T3 sequence (P00352 1-501): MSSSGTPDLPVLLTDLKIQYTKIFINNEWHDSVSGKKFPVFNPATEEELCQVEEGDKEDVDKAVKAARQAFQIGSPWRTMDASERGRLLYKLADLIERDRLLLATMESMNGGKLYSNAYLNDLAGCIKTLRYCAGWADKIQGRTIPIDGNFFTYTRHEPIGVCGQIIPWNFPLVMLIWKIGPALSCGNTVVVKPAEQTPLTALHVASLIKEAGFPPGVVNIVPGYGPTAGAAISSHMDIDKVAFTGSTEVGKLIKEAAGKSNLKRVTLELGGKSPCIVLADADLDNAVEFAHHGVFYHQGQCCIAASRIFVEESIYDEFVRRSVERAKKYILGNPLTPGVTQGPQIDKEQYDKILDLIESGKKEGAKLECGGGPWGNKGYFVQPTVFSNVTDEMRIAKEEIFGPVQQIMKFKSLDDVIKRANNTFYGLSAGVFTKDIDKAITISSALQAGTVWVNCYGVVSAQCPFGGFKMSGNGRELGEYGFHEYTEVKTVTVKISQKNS
How it was run: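 Purified human ALDH1A1 (5 μg/mL) in […] pH 7.4 with 200 mM KCl and 4 mM DTT, plus test compound at 1000 ng/mL. Pre-incubated 10 min at 37 °C, then started with NAD or […] (1 mM) as the isozyme requires. Sampled at 0–60 min into H2SO4, acetonitrile-extracted, and parent and […] measured by LC-MS/MS. Inhibition arms used anti-ALDH1A1 antibody or disulfiram. Three independent experiments; rate normalised per μg enzyme.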

lysed RBCs = assay: BEN in lysed blood; assay type: in vitro ADME, human
How it was run: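 10% RBCs in plasma lysed by three freeze-thaw cycles and incubated at 37 °C alongside unlysed cells. Test compound added at 10 μg/mL final; sampled at 5, 60, 120 and 180 min. In a cofactor arm, NADH or NADPH (500 μM final) was added to lysed RBCs and sampling ran from 5 to 120 min. Parent quantified by LC-MS/MS.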

[6] = mice, after 20 mg/kg BEN; cited from earlier work
RBCs [7] = assay: Effect of RBC concentration on BEN metabolism; assay type: in vitro ADME, human; details: BEN 10 μg/mL, 37 °C
How it was run: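 RBCs taken from the bottom of the packed layer, avoiding the buffy coat, and resuspended in plasma at 0, 0.1, 1 and 10%. Test compound spiked at 10 μg/mL and incubated at 37 °C in a shaking bath. Aliquots taken from 0 to 360 min and at 24 h; remaining parent measured by LC-MS/MS.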

RBCs [8] = assay: BEN metabolism in 10% RBCs with ALDH and AO inhibitor; assay type: in vitro ADME, human; details: for inhibition of BEN metabolism (conversion of BEN to BA) in RBC: 10% RBCs in plasma, inhibitor 150 μM
RXF-393 = details: mice, RXF-393 implanted subcutaneously or orthotopically under the renal capsule; cited from earlier work
RBCs [9] = assay type: in vitro ADME, human; details: 10% RBCs, all incubations (with and without CO or N2), BEN 3 μg/mL
ALDH2 = target: T4, ALDH2 (Homo sapiens, UniProt P05091); assay: Metabolism using purified ALDH isoforms: ALDH2; assay type: biochemical; details: purified ALDH2, BEN 1000 ng/mL
T4 sequence (P05091 18-517): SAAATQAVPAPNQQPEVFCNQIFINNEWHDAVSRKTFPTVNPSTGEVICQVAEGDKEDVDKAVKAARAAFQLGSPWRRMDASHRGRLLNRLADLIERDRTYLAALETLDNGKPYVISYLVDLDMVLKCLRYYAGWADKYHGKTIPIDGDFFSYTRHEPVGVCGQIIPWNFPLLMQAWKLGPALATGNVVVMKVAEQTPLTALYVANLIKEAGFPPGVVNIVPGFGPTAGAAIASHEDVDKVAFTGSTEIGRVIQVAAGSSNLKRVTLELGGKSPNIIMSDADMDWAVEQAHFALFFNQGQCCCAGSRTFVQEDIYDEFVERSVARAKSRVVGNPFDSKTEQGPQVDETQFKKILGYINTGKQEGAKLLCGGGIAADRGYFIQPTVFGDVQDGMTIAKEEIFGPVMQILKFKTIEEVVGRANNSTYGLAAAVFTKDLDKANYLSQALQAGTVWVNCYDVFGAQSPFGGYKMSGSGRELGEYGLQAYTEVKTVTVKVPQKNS

[10] = cited from earlier work
[11] = Lot 4 +7 days (7 day old blood stored at 4 °C), 10% RBCs
[12] = mean over the lots of Table 1, 10% RBCs

Compound: Cc1cc(N(CCOS(C)(=O)=O)CCOS(C)(=O)=O)ccc1C=O [BEN, 4-[bis[2-[(methylsulfonyl)-oxy]ethyl]amino]-2-methyl-benzaldehyde]
- time by which the equilibrium between RBCs and plasma was complete (BEN blood partitioning): ≤ 5 min
- average plasma to whole blood partition ratio (BEN blood partitioning; disulfiram 1 mM, BEN 1000 ng/mL, triplicate): 1.25 ± 0.08
- exposures observed [1]: 14.5 ng/mL
- metabolism in cytosolic fraction [2]: oxidized
- ability of isoform to metabolize BEN (ALDH3A1): ALDH1A1 was the only isoform that showed the ability to metabolize BEN
- conversion in whole blood [3]: rapidly converted to its carboxylic acid analogue (BA)
- ability of isoform to metabolize BEN (ALDH5A1): ALDH1A1 was the only isoform that showed the ability to metabolize BEN
- metabolism in liver microsomal fraction (CYP3A): undergoes N-dealkylation
- activity in the NCI 60 cell line screen [4]: specific activity against renal carcinoma cells (RCC)
- starting concentrations that display linear metabolism (RBCs [5]; 10% RBCs): below 400 ng/mL
- Cl (RBCs [5]; Lot 1 human blood, 10% RBCs): 0.333 mL/min
- Km (RBCs [5]; Lot 1 human blood, 10% RBCs): 196.3 ng/mL
- Vmax (RBCs [5]; Lot 1 human blood, 10% RBCs): 65.44 ng/mL^−1•min^−1•[10% RBC]^−1
- Cl (RBCs [5]; Lot 2 human blood, 10% RBCs): 0.2736 mL/min
- Km (RBCs [5]; Lot 2 human blood, 10% RBCs): 319.5 ng/mL
- Vmax (RBCs [5]; Lot 2 human blood, 10% RBCs): 87.42 ng/mL^−1•min^−1•[10% RBC]^−1
- Cl (RBCs [5]; Lot 3 human blood, 10% RBCs): 0.282 mL/min
- Km (RBCs [5]; Lot 3 human blood, 10% RBCs): 256.2 ng/mL
- Vmax (RBCs [5]; Lot 3 human blood, 10% RBCs): 72.27 ng/mL^−1•min^−1•[10% RBC]^−1
- Cl (RBCs [5]; [11]): 0.1432 mL/min
- Km (RBCs [5]; [11]): 699.6 ng/mL
- Vmax (RBCs [5]; [11]): 100.2 ng/mL^−1•min^−1•[10% RBC]^−1
- Cl (RBCs [5]; Lot 4 human blood, 10% RBCs): 0.1859 mL/min
- Km (RBCs [5]; Lot 4 human blood, 10% RBCs): 609.8 ng/mL
- Vmax (RBCs [5]; Lot 4 human blood, 10% RBCs): 113.4 ng/mL^−1•min^−1•[10% RBC]^−1
- Cl (RBCs [5]; Lot 5 human blood, 10% RBCs): 0.1588 mL/min
- Km (RBCs [5]; Lot 5 human blood, 10% RBCs): 481.8 ng/mL
- Vmax (RBCs [5]; Lot 5 human blood, 10% RBCs): 76.5 ng/mL^−1•min^−1•[10% RBC]^−1
- Cl (RBCs [5]; Lot 6 human blood, 10% RBCs): 0.1836 mL/min
- Km (RBCs [5]; Lot 6 human blood, 10% RBCs): 371.2 ng/mL
- Vmax (RBCs [5]; Lot 6 human blood, 10% RBCs): 68.16 ng/mL^−1•min^−1•[10% RBC]^−1
- Average apparent Km (RBCs [5]; human RBC, abstract): 373 ng/mL
- Cl, Mean (RBCs [5]; [12]): 0.22 mL/min
- Vmax, Mean (RBCs [5]; [12]): 83.3 ng/mL^−1•min^−1•[10% RBC]^−1
- ability of isoform to metabolize BEN (purified human ALDH1A1; purified ALDH1A1, BEN 1000 ng/mL): showed the ability to metabolize BEN
- rate of disappearance of BEN (purified human ALDH1A1; three independent experiments, 5 μg/mL purified enzyme, BEN 1000 ng/mL, 37 °C): 0.172 ng/min/μg of enzyme and 0.224 ng/min/μg of enzyme and 0.154 ng/min/μg of enzyme
- metabolism of BEN by lysed RBCs (lysed RBCs; 10% RBCs lysed by freeze-thaw, no cofactor added): did not metabolize BEN
- metabolism of BEN by lysed RBCs (lysed RBCs; 10% lysed RBCs + NADH 500 μM): restored the ability of lysed RBCs to metabolize BEN
- metabolism of BEN by lysed RBCs (lysed RBCs; 10% lysed RBCs + NADPH 500 μM): partially restored the ability of lysed RBCs to metabolize BEN
- exposures observed [6]: 16 ng/mL
- BEN remaining (RBCs [7]; 10% RBCs, after 6 hours): 5%
- BEN remaining (RBCs [7]; 10% RBCs, after one hour): 54%
- BEN remaining (RBCs [7]; no RBCs, after 6 hours): 59%
- BEN remaining (RBCs [7]; no RBCs, after one hour): 99%
- amount of BEN remaining (RBCs [8]; control sample without inhibitor, 10% RBCs, BEN 1 μg/mL): 0.5%
- antitumor activity (RXF-393): demonstrated antitumor activity
- time after which the concentration of BEN was halved (RBCs [9]): approximately 60 min
- ability of isoform to metabolize BEN (ALDH2): ALDH1A1 was the only isoform that showed the ability to metabolize BEN
- in vitro half-life in plasma [10]: 22 min

Compound: CC1=CC(=O)c2ccccc2C1=O [menadione]
- inhibition of BEN metabolism compared with vehicle control (RBCs [8]; 3 mM menadione, 1.5% DMSO v:v, 10% RBCs): DMSO alone (1.5% DMSO v:v) caused the same extent of inhibition
- inhibition of BEN metabolism (conversion of BEN to BA) in RBC (RBCs [8]; BEN 1 μg/mL): not inhibited; also recorded: only a partial inhibitory effect

Compound: CCN(CC)C(=S)SSC(=S)N(CC)CC [disulfiram]
- inhibition of BEN metabolism by purified ALDH1A1 (purified human ALDH1A1; reaction mixture with 4 mM DTT, antibodies at 100x): did not inhibit
- inhibition of BEN metabolism (conversion of BEN to BA) in RBC (RBCs [8]; BEN 1 μg/mL): inhibited; also recorded: almost complete inhibition
